In ChEMBL document CHEMBL1136633, “Synthesis and thrombolytic activity of fibrinogen fragment related cyclopeptides” (Bioorg Med Chem Lett, 2003) one finds Activity and metabolised data, which are given here for twelve compounds.

The subject of data set [1] is Rattus norvegicus. As to the kind of experiment: In vivo thrombolytic activity at a dose of 5.0 mg in male rat. It is filed as functional. In short, it runs like this:
(§1)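 Rat arterial-venous shunt. Arterial blood (1.0 mL) from the right carotid was collected onto a stainless steel helix for 15 min to form a thrombus, which was weighed. The helix was placed in a heparin-filled (50 IU/mL in NS) polyethylene shunt to the left jugular vein. Heparin was injected, then compound. Blood circulated 90 min and the helix was reweighed. Readout was thrombus mass reduction; N=8, NS vehicle, ANOVA.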

Data set [2] in a line: In vitro stability to pepsin promoting hydrolysis after 64h incubation time. It is filed as ADME. The conditions noted are these: read-out: Degradation. In short, it runs like this:
(§2)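 Test compound (10 mg) dissolved in 1 mL phosphate buffer pH 8, then 0.5 mg pepsin or trypsin added. Mixture held at 37 °C. Remaining compound was measured hourly by HPLC using 25% CH₃OH in water with 0.1% CF₃COOH, and percent degradation was derived.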

A short description of data set [3]: In vitro stability to trypsin promoting hydrolysis after 64h incubation time. The class given is ADME. The conditions noted are these: read-out: Degradation. The essentials: as §2
The nature of data set [4]: In vitro stability to trypsin promoting hydrolysis after 84 hr incubation time. It is filed as ADME. The conditions noted are these: read-out: Degradation. In short, it runs like this:
as §2

Data set [5] can be described thus: In vitro stability to pepsin promoting hydrolysis after 84 hr incubation time. The class given is ADME. The conditions noted are these: read-out: Degradation. In short, it runs like this:
as §2

Data set [6] can be described thus: In vitro stability to trypsin promoting hydrolysis after 8 hr incubation time. To be noted: read-out: Degradation. It is filed as ADME. The essentials: as §2
The nature of data set [7]: In vitro stability to trypsin promoting hydrolysis after 2 hr incubation time. It is filed as ADME. To be noted: read-out: Degradation. In short, it runs like this:
as §2

A short description of data set [8]: In vitro stability to pepsin promoting hydrolysis after 8 hr incubation time. It is filed as ADME. To be noted: read-out: Degradation. The essentials: as §2
Data set [9] can be described thus: In vitro stability to trypsin promoting hydrolysis after 1 hr incubation time. It is filed as ADME. To be noted: read-out: Degradation. The essentials: as §2
A short description of data set [10]: In vitro stability to pepsin promoting hydrolysis after 2 hr incubation time. The class given is ADME. The conditions noted are these: read-out: Degradation. In short, it runs like this:
as §2

Data set [11] is described as follows: In vitro stability to pepsin promoting hydrolysis after 1 hr incubation time. It is filed as ADME. To be noted: read-out: Degradation. In short, it runs like this: as §2
In data set [12] the test system is Rattus norvegicus. The data set can be described thus: In vivo thrombolytic activity at a dose of 20.0 mg in male rat. The class given is functional. In short, it runs like this:
as §1

The test system of data set [13] is Rattus norvegicus. The data set can be described thus: In vivo thrombolytic activity at a dose of 10.0 mg in male rat. It is filed as functional. The essentials: as §1

Where a SMILES comes first, the peptide text is derived from it.

Compound `C[C@@H]1NC(=O)[C@@H](CCCN=C(N)N)NC(=O)[C@@H]2CCCN2C(=O)[C@H](C)NC(=O)[C@@H](CCCCN)NC1=O` returned an Activity in data set [1] of 10.62 mg.

As to `C[C@@H]1NC(=O)[C@H](CCCCN)NC(=O)CNC(=O)[C@H](CCCN=C(N)N)NC(=O)[C@@H]2CCCN2C1=O`, the metabolised at 64 h in [2] and in data set [3] was 0% each time. For the same compound, the metabolised at 84 h in data set [4] was 20%; in data set [5] it was 10%.

In the case of `C[C@H](NC(=O)[C@@H]1CCCN1C(=O)[C@H](CCCN=C(N)N)NC(=O)[C@@H](N)CCCCN)C(=O)N[C@@H](CCCCN)C(=O)O` (H-KRPAK-OH), the metabolised at 8 h in data set [6] was 96%; in [8] it was 95%. The metabolised at 2 h in data set [7] amounted to 70%; in [10] it was 80%. The results for the metabolised at 1 h in data set [9] and in data set [11] were 30% and 50%, respectively. The Activity in [1] was found to be 0.28 mg.

Consider `C[C@H](N)C(=O)N[C@@H](CCCN=C(N)N)C(=O)N1CCC[C@H]1C(=O)N[C@@H](C)C(=O)N[C@@H](CCCCN)C(=O)O` (H-ARPAK-OH), for which the results for the metabolised at 8 h in data set [6] and in data set [8] were 99% and 98%, respectively. For the same compound, the metabolised at 2 h in [7] stood at 95%; in data set [10], 50%. For the same compound, the metabolised at 1 h was determined as 79% in data set [9] and 10% in data set [11]. In addition, the Activity in data set [1] is recorded as 6.07 mg.

Turning to `C[C@@H]1NC(=O)[C@H](CCCN=C(N)N)NC(=O)[C@@H]2CCCN2C(=O)[C@H](C)NC(=O)[C@H](CCCCN)NC1=O`, the metabolised at 64 h in data set [2] and in data set [3] was 0% each time. In addition, the metabolised at 84 h was 38% in data set [4] and 40% in [5].

On to `C[C@H](NC(=O)[C@@H]1CCCN1C(=O)[C@H](CCCN=C(N)N)NC(=O)CN)C(=O)N[C@@H](CCCCN)C(=O)O` (H-GRPAK-OH), for which the metabolised at 8 h in data set [6] turned out to be 98%; in data set [8] it was 93%. Moreover, the metabolised at 2 h in [7] was determined as 77%; in [10] it was 75%. Besides, the metabolised at 1 h was 25% in data set [9] and 56% in [11]. For the same compound, the results for the Activity in [12], in data set [1] and in data set [13] were 16.81 mg, 9.31 mg and 13.17 mg, respectively.

As to `C[C@@H]1NC(=O)[C@H](CCCCN)NC(=O)[C@H](CCC(N)=O)NC(=O)[C@H](CCCN=C(N)N)NC(=O)[C@@H]2CCCN2C1=O`, the metabolised at 64 h in data set [2] and in [3] was 0% throughout. The metabolised at 84 h in data set [4] came out at 20%; in data set [5], 25%.

With `C[C@@H]1NC(=O)[C@@H](CCCCN)NC(=O)CNC(=O)[C@@H](CCCN=C(N)N)NC(=O)[C@@H]2CCCN2C1=O`, the results for the Activity in [12], in data set [1] and in data set [13] were 18.88 mg, 11.86 mg and 17.31 mg, respectively.

For `C[C@@H]1NC(=O)[C@@H](CCCCN)NC(=O)[C@H](CCCCN)NC(=O)[C@@H](CCCN=C(N)N)NC(=O)[C@@H]2CCCN2C1=O`, in [1], the Activity was 6.13 mg.

For the compound `C[C@H](NC(=O)[C@@H]1CCCN1C(=O)[C@H](CCCN=C(N)N)NC(=O)[C@@H](N)CCC(N)=O)C(=O)N[C@@H](CCCCN)C(=O)O` (H-QRPAK-OH), the metabolised at 8 h in data set [6] is 95%; in data set [8] it was 92%. In addition, the results for the metabolised at 2 h in data set [7] and in data set [10] were 72% and 78%, respectively. The metabolised at 1 h in data set [9] was 20%; in data set [11], 45%. This compound gave an Activity in data set [1] of 7.02 mg.

Turning to `C[C@@H]1NC(=O)[C@H](CCCCN)NC(=O)[C@H](CCCCN)NC(=O)[C@H](CCCN=C(N)N)NC(=O)[C@@H]2CCCN2C1=O`, the metabolised at 64 h in [2] and in data set [3] was 0% in each case. Also, the metabolised at 84 h in data set [4] was 35%; in data set [5] it was 30%.

For `C[C@@H]1NC(=O)[C@@H](CCCCN)NC(=O)[C@H](CCC(N)=O)NC(=O)[C@@H](CCCN=C(N)N)NC(=O)[C@@H]2CCCN2C1=O`, the Activity in data set [1] is recorded as 9.68 mg.
